Bioassay records deposited in PubChem BioAssay by The Scripps Research Institute Molecular Screening Center.
TAAR1 antagonist: human TAAR1 antagonism; AID 624466; inhibition, % at 3 µM; Q96RJ0; actives 1.5% (n = 360,000); CHO RD-HGA16 TAAR1, Fluo-8 calcium fluorescence, antagonist;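 active = inhibition above a per-plate cutoff, the mean inhibition of test compounds on that plate plus 3 SD, cut at about 49% in these data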;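 also: 0% = DMSO plus EC80 beta-PEA response and 100% = DMSO alone without agonist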
Target sequence (Q96RJ0 whole entry, looked up): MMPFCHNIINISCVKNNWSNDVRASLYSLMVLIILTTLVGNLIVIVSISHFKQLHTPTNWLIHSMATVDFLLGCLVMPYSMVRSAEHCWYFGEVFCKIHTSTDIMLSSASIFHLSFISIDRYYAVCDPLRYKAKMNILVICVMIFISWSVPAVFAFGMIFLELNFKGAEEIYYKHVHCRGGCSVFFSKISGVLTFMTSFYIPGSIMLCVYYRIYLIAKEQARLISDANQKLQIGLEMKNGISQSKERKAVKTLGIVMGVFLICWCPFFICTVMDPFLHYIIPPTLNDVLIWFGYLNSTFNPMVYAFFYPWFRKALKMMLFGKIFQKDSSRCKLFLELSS
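Material: CHO RD-HGA16 cells bearing hTAAR1; compound dosing: one-point dosing, 3 µM nominal final; schedule: dye loading 75 min at 37 °C, then 30 min room temperature; measured by: calcium fluorescence with Fluo-8; control set: vehicle and agonist controls; replication: n of 1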
CHO parental Ca: counter-screen: ATP calcium response change in parental CHO cells. inhibition, % at 5.6 µM. parental CHO-K1, ATP-induced calcium, Fluo-8 fluorescence. actives 0.63% (n = 330,000);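 active = inhibition above that plate's mean sample inhibition plus 3 SD, cut at about 26% in these data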;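 also: 0% = ATP-challenged DMSO wells and 100% = DMSO wells without ATP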
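Assay system: untransfected parental CHO cell line. Also added: ATP agonist challenge. Dosing: one dose, 5.6 µM nominal. Measured by: Fluo-8 fluorescence. Read-out: % inhibition. Benchmarks: ATP wells versus no-ATP DMSO wells. Repeats: no replicates.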
TAAR1 agonist: human TAAR1 agonism | actives 0.99% (n = 360,000) | CHO RD-HGA16 TAAR1, Fluo-8 calcium fluorescence; vehicle wells 0%, saturating PEA agonist 100% | activation, % at 3 µM | Q96RJ0 | AID 624467;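 active = activation above the mean activation of all test compounds in the run plus 3 SD, cut at about 38% in these data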
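test system = CHO RD-HGA16 cells carrying human TAAR1 plus Gα16 | schedule = 17-24 h seeding, 75 min 37 °C dye, 30 min RT | compound dosing = 3 µM single concentration | control set = DMSO and PEA EC100 | replicates = n 1 | signal = Fluo-8 fluorescence, 5 s baseline then 140 s kinetic read | measure = percent activation vs PEA EC100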
OX1R antag-1: OX1R (human) antagonism; OX1R-expressing cells, FRET antagonist read-out; inhibition, % at 6.6 µM; actives 1.8% (n = 330,000); AID 485270; in the data active = inhibition mostly above about 38%, no sharp cut-off; inactive = mostly below about 40%;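 also: 0% = agonist challenge alone and 100% = reference antagonist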
OX1R antag-2: human HCRTR1 antagonism; O43613; CHO/OX1R cells, Fluo-8 calcium fluorescence, orexin A; inhibition, % at 5 µM; actives 0.43% (n = 330,000); AID 434989;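 active = inhibition above its plate's threshold, mean inhibition of all tested compounds on the plate plus 3 SD, cut at about 37% in these data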;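 also: 0% = orexin A challenge wells and 100% = SB-334867-A antagonist wells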
GPR7 antagonist: antagonists of human GPR7 (neuropeptides B/W receptor 1); GPR7-expressing cells, fluorescence antagonist assay; inhibition, % at 4.4 µM; actives 1.1% (n = 290,000); in the data active = inhibition above about 16%, passing the limit was not always enough;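 also: cells stimulated with the agonist NPW; 0% = agonist with vehicle and 100% = vehicle without agonist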
Target sequence (P48145 whole entry, looked up): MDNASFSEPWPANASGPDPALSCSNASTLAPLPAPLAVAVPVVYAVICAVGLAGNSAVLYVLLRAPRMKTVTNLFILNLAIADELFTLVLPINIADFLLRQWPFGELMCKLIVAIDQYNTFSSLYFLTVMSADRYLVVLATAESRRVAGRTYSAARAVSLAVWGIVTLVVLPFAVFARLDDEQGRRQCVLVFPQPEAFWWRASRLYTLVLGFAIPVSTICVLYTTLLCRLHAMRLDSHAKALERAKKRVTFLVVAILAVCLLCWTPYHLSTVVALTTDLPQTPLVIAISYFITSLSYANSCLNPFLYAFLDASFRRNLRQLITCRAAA
Active calls of the source: *; . = no result shown; ! = a repeat was not active. Compounds with a hit are over-represented: about 4.6% of the library has one in this group of screens.

SMILES | TAAR1 antagonist | CHO parental Ca | TAAR1 agonist | OX1R antag-1 | OX1R antag-2 | GPR7 antagonist
CCOc1cc(/C=C2\CCCc3c2nc2ccccc2c3C(=O)O)ccc1OC | 15 | 29 | 59* | 133* | 32 | -8
COCCOc1cc(Nc2nnc(C(F)(F)F)s2)c(Cl)cc1Cl | 5 | 3 | 7 | 21 | -24 | -10
CN(Cc1ccccc1)c1ccc(N2C(=O)CCC2=O)cc1[N+](=O)[O-] | -20 | -7 | 1 | 18 | -13 | -11
O=C(c1ccccc1)C(Sc1ncn[nH]1)c1ccccc1 (stereo unspecified) | 3 | -8 | 0 | 12 | -7 | 9
CCc1cccc(NS(=O)(=O)c2c(C)nc3sc(CC)nn3c2=O)c1 | -5 | -13 | 3 | 15 | -15 | 21*
C=CCNc1nc2ccccc2nc1NS(=O)(=O)c1ccc(F)cc1 | 2 | 4 | -1 | -7 | -2 | 2
C(=N\NC1=Nc2cccc3cccc1c23)/c1ccccc1 | 15 | -23 | 7 | 54 | -23 | -18
COc1ccc(S(=O)(=O)Nc2ccccc2-c2nnn(CC(=O)Nc3ccccc3OC)n2)cc1 | 37 | 44* | 2 | 60* | 33 | -10
Cc1ccccc1Nc1nc(N)nc(COC(=O)c2cccc(S(=O)(=O)N(C)C)c2)n1 | 7 | -15 | 13 | 22 | -25 | -1
O=C(Nc1ccccc1)Nc1ccc(Cl)c(S(=O)(=O)N2CCOCC2)c1 | 16 | 8 | 33 | 14 | -9 | 18*
O=C1c2cccnc2-c2ncccc21 | 1 | -2 | 1 | 54* | -9 | -12
CCNc1ccc(S(=O)(=O)N2CCOCC2)cc1NCC(=O)Nc1cccc(Br)c1 | 53* | . | 13 | . | . | .
CC(C)(C)OC(=O)N[C@@H](Cc1ccccc1)c1nnc(S(=O)(=O)Cc2ccccc2)o1 | 21 | 32* | 10 | 20 | 30 | 17
CCCCC1(C)OC(=O)C(=Cc2ccc(N(CC)CC)cc2)C(=O)O1 (stereo unspecified) | 19 | 4 | 46* | 19 | -4 | -9
Cc1ccc(C(C)C)c2c1C(c1ccc3c(c1)OCO3)CC(=O)O2 (stereo unspecified) | 45 | -16 | 47* | 7 | 15 | .
CN(C)C1=NC[C@H](Cc2ccccc2)N1CCCC1CCCCC1 | 5 | 19 | 48* | 15 | -9 | .
C/C(=N\NC(=O)C(N)=O)c1cccc([N+](=O)[O-])c1 | -9 | 13 | 0 | 18 | 21 | -2
CCOc1ccc(-c2ccc(SCC(=O)N3CCN(c4ccccc4)CC3)nn2)cc1 | . | -5 | . | 8 | -13 | -7
CC(NCc1ccc2c(c1)OCO2)c1ccccc1 (stereo unspecified) | -12 | -12 | 4 | -3 | -15 | -15
CC(=O)Oc1ccc(Nc2ccccc2)cc1 | -17 | -1 | 10 | 50* | -8 | 3
CCN(C[C@H]1N[C@@](CC)(C(=O)OC)[C@H]2C(=O)N(Cc3ccccc3)C(=O)[C@@H]12)C(=O)c1ccc(C)cc1 | 50* | -19 | 11 | 9 | -14 | .
NS(=O)(=O)c1ccc(NC(=O)c2cccc3cc4ccccc4nc23)cc1 | 18 | . | 5 | . | . | .
O=C(Cc1ccccc1F)Nc1nc(-c2cccnc2)cs1 | 12 | 1 | 13 | 35 | -12 | -9
COc1ccc(NS(=O)(=O)c2cccc(C(=O)NNC(=O)CNC(=O)c3ccccc3Cl)c2)cc1 | 5 | . | 1 | . | . | .
CC(OC(=O)c1cc(Br)ccc1O)C(=O)Nc1ccc(S(=O)(=O)N2CCCC2)cc1 (stereo unspecified) | 52* | 30 | 13 | 35 | 20 | .
SMILES | TAAR1 antagonist | CHO parental Ca | TAAR1 agonist | OX1R antag-1 | OX1R antag-2 | GPR7 antagonist
CN1CCN(C(=O)c2ccccc2[N+](=O)[O-])CC1 | 17 | -4 | 0 | 14 | -6 | -7
CC(O)CNC1c2ccccc2CC1O (stereo unspecified) | 1 | . | 1 | . | . | .
Cc1cccc2c1-c1sc(C(=O)Nc3nccs3)cc1CO2 | 11 | -5 | 5 | 50* | -2 | -7
Cc1cc(C(=O)NNC(=O)c2cccc([N+](=O)[O-])c2)n[nH]1 | -5 | -1 | 12 | 28* | 7 | .
COc1ccc(OC[C@@H](O)CNC(=O)c2cccc3c2C(=O)c2ccc(Cl)cc2S3(=O)=O)cc1 | 35 | -35 | 25 | 42* | -22 | .
COc1ccc(OC)c(C2=NS(=O)(=O)N(C)C(C(=O)N3CCC4(CC3)OCCO4)=C2)c1 | -15 | -12 | 2 | 16 | -20 | -8
S=c1[nH]cc(-c2ccc(Cl)cc2)n1Cc1ccccc1 | -29 | 93* | 1 | 10 | -22 | -6
CCN1/C(=C/C(C)=C/c2sc3ccccc3[n+]2CC)Sc2ccccc21 | 32 | 87* | 17 | 63* | 95* | 2
CCn1c(SCC(=O)Nc2c(C)n(C)n(-c3ccccc3)c2=O)nc2c1c(=O)n(C)c(=O)n2C | 11 | -10 | 4 | 14 | -8 | 3
Cc1cc(=O)n2[nH]c(-c3ccc(C(C)(C)C)cc3)cc2n1 | 24 | -7 | 4 | 13 | -10 | 25*!
COc1ccc(CCNC(=O)COc2ccc(S(=O)(=O)N3CCOCC3)cc2)cc1OC | 17 | -7 | 1 | 49* | 15 | -10
CC1Cc2ccccc2N1c1ncnc2nc[nH]c12 (stereo unspecified) | . | -14 | . | 74* | 12 | -9
CN(C(=O)COC(=O)C1CCN(S(=O)(=O)c2ccc(Cl)cc2)CC1)C1CCS(=O)(=O)C1 (stereo unspecified) | -14 | -9 | 3 | 2 | -6 | .
C#CCN1C(=O)S/C(=C/C=C/c2ccc(N(C)C)cc2)C1=O | 34 | 72* | 24 | 21 | 79* | 15
O=C1C2C3C=CC(C4CC34)C2C(=O)N1/N=C/c1ccc(-c2ccc(F)cc2[N+](=O)[O-])o1 (stereo unspecified) | 42 | 9 | 16 | 24 | 0 | -9
CC1CCCN(S(=O)(=O)c2ccc(NC(=O)CN3CCN(C)CC3)cc2)C1 (stereo unspecified) | -9 | -4 | 10 | -2 | -12 | -7
COc1ccc(NC(=O)CN(C)C(=O)CCNC(=O)Nc2ccccc2)cc1 | -20 | . | 9 | . | . | .
COc1ccc(Nc2ccccc2NC(=O)c2ccccc2Br)cc1 | 13 | -37 | -1 | 22 | -26 | 2
COc1cccc(O)c1CN1CCC(C(=O)Nc2ccc(Oc3cccnc3)cc2)CC1 | 7 | 0 | 7 | 20 | -10 | 4
C[C@H](NC(=O)c1nc[nH]c1C(=O)NC1CCN(C(=O)OC(C)(C)C)CC1)C(=O)OCc1ccccc1 | 56* | -22 | 9 | 19 | -10 | -14
O=C1Nc2ccc(S(=O)(=O)N3CCCC3)c3cccc1c23 | -4 | -6 | 7 | 19 | -8 | -1
